Experimental data: ChEMBL document CHEMBL3102827, “Permeability and conjugative metabolism of flaxseed lignans by Caco-2 human intestinal cells” (J Nat Prod, 2014); call rule not given here

Tests used:
Caco-2 [1] = assay: (§1) Apparent permeability across basolateral to apical side in human Caco2 cells after 2 hrs by HPLC analysis; type: ADME, cell-based; details: caco-2, 2 h, BLD = below limit of detection
Summary of the method: (§2)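 Caco-2 (passages 41−54, DMEM/10% FBS/1% NEAA) grown 21 days on polyester Transwells (0.4 μm pore). Cells washed with HBSS/10 mM HEPES pH 7.4 and equilibrated 30 min at 37 °C; lignan at 100 μM added to apical or basolateral side, 2 h at 37 °C. Both compartments sampled and quantified by HPLC. Papp = (dQ/dt)/(Am·C0). Integrity checked by TEER and Lucifer yellow. Transport linear to 2 h.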

[2] = Drug metabolism in human Caco2 cells assessed as compound glucuronidation/sulfation at 100 uM after 48 hrs by HPLC analysis; type: ADME, cell-based; details: Caco-2 cells, read-out: Drug metabolism
Summary of the method: (§3)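 Caco-2 grown 21 days in 24-well plates, washed with HBSS/HEPES pH 7.4, then given 100 μM lignan in DMEM in triplicate at 37 °C. Supernatant and cells taken at 0, 2, 4, 6, 12, 24 and 48 h. Samples hydrolysed with H. pomatia β-glucuronidase/sulfatase H-5 (0.66 mg in 0.1 M acetate pH 5.0, 37 °C, 2 h), acetonitrile-precipitated and analysed by HPLC. Conjugate = total minus free, relative to a zero-time control.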

[3] = Stability in HBSS after 48 hrs; type: physicochemical; details: read-out: Stability
Summary of the method: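 Lignans kept in test medium in wells without cells for up to 48 h. Remaining compound was measured to judge stability.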

Caco-2 [4] = assay: (§4) Apparent permeability across apical to basolateral side in human Caco2 cells after 2 hrs by HPLC analysis; type: ADME, cell-based; details: caco-2, 2 h, BLD = below limit of detection; summary of the method: as §2
[5] = as §1; type: ADME, cell-based, Caco-2; details: Caco-2; summary of the method: as §2
[6] = Activity at Helix pomatia beta-glucuronidase/sulfatase type H-5 in compound-treated human Caco2 cell lysate assessed as formation of glucuronidase/sulfatase-sensitive conjugates at 100 uM after 12 hrs by HPLC analysis; type: ADME, cell-based; details: caco-2, 12 h; summary of the method: as §3
[7] = as §4; type: ADME, cell-based, Caco-2; details: Caco-2; summary of the method: as §2
[8] = Efflux ratio of permeability from basolateral to apical side over apical to basolateral side in human Caco2 cells after 2 hrs by HPLC analysis; type: ADME, cell-based; details: Caco-2
Summary of the method: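 Efflux ratio taken as Papp B→A over Papp A→B. Papp comes from 2 h bidirectional transport of 100 μM lignan across 21-day Caco-2 monolayers on Transwells in HBSS/10 mM HEPES pH 7.4 at 37 °C, with HPLC quantitation of both compartments. TEER and Lucifer yellow used to confirm monolayer integrity.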

Row | Compound | Papp (Caco-2 [1]) | metabolised at 48 h, 100 µM [2] [%] | remaining at 48 h [3] [%] | Papp (Caco-2 [4]) | Papp B→A at 2 h [5] [×10⁻⁶ cm/s] | Drug metabolism [6] | Papp A→B at 2 h [7] [×10⁻⁶ cm/s] | efflux ratio at 2 h [8]
1 | COc1cc(C[C@@H](CO[C@@H]2O[C@H](CO)[C@@H](O)[C@H](O)[C@H]2O)[C@H](CO[C@@H]2O[C@H](CO)[C@@H](O)[C@H](O)[C@H]2O)Cc2ccc(O)c(OC)c2)ccc1O | BLD | < 3 | > 95 | BLD |  |  |  | 
2 | O=C1OC[C@H](Cc2cccc(O)c2)[C@H]1Cc1cccc(O)c1 (relative stereo) [ENTEROLACTONE] |  |  | > 95 |  | 10.6 | Active | 13.7 | 0.8
3 | COc1cc(C[C@@H](CO)[C@H](CO)Cc2ccc(O)c(OC)c2)ccc1O [(+)-SECOISOLARICIRESINOL] |  |  | > 95 |  | 9.5 |  | 8 | 1.2
4 | OC[C@H](Cc1cccc(O)c1)[C@H](CO)Cc1cccc(O)c1 [ENTERODIOL] |  |  | > 95 |  | 8.9 |  | 7.7 | 1.2
